Test results: ChEMBL document CHEMBL6134795, “Mannich reaction mediated derivatization of chromones and their biological evaluations as putative multipotent ligands for the treatment of Alzheimer's disease” (RSC Med Chem, 2024)
Activity calls are given as the source filed them. The rule behind the calls is not given here.

Assays:
[1] = molecular target: T1, Amine oxidase [flavin-containing] B (Homo sapiens, UniProt P27338); experiment: Inhibition of recombinant MAO-B (unknown origin) preincubated for 30 mins followed substrate addition by Amplex Red reagent based fluorescence analysis
T1 sequence (P27338 whole entry): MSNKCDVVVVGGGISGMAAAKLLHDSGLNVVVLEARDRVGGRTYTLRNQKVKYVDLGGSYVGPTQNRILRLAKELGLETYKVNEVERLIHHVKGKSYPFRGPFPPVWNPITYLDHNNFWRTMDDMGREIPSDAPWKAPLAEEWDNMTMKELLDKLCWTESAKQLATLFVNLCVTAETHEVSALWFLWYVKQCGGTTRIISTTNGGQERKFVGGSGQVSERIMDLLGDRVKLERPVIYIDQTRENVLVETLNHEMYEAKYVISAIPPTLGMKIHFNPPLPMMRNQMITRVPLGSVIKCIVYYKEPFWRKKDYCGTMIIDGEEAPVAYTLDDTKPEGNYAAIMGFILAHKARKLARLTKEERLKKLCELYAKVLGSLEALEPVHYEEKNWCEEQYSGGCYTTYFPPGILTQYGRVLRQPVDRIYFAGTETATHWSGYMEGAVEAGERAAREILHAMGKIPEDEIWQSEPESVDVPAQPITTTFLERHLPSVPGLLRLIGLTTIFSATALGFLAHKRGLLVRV

[2] = molecular target: Amyloid-beta precursor protein (Homo sapiens) (UniProt P05067); experiment: Inhibition of self-induced amyloid beta (1 to 42 residues) (unknown origin) aggregation assessed as reduction in fibrils formation measured after 72 hrs by FE-SEM analysis
Outline: (§1)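 HFIP-pretreated Aβ1-42 incubated with or without inhibitor for 72 h; samples placed on carbon-coated copper grids, dried 1 h at 37 °C, imaged by FE-SEM. Glycine–NaOH buffer served as blank and Aβ alone as control.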

[3] = molecular target: Amyloid-beta precursor protein (Homo sapiens) (UniProt P05067); experiment: Inhibition of self-induced amyloid beta (1 to 42 residues) (unknown origin) aggregation assessed as reduction in plaques formation measured after 72 hrs by FE-SEM analysis; outline: as §1
Acetylcholinesterase [4] = molecular target: T2, Acetylcholinesterase (Homo sapiens, UniProt P22303); experiment: Reversible inhibition of AChE (unknown origin) assessed as residual activity at 10 times IC50 incubated for 30 mins by dilution method relative to control
Outline: (§2)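 Samples then diluted 100-fold with substrate, giving final inhibitor levels of 0.1× and 1× IC50. Recovered activity measured relative to control; triplicate.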

Acetylcholinesterase [5] = molecular target: T2, Acetylcholinesterase; experiment: Reversible inhibition of AChE (unknown origin) assessed as residual activity at 1 times IC50 incubated for 30 mins by dilution method relative to control; outline: as §2
Acetylcholinesterase [6] = molecular target: T2, Acetylcholinesterase; experiment: Reversible inhibition of AChE (unknown origin) assessed as residual activity at 0.1 times IC50 incubated for 30 mins by dilution method relative to control; outline: as §2
[7] = molecular target: T1, Amine oxidase [flavin-containing] B; experiment: Reversible inhibition of MAO-B (unknown origin) assessed as residual activity at 1 times IC50 incubated for 30 mins by dilution method relative to control; settings: 0.5 h
[8] = molecular target: T1, Amine oxidase [flavin-containing] B; experiment: Reversible inhibition of MAO-B (unknown origin) assessed as residual activity at 0.1 times IC50 incubated for 30 mins by dilution method relative to control; settings: 0.5 h
Acetylcholinesterase [9] = molecular target: T2, Acetylcholinesterase; experiment: Mixed type inhibition of AChE (unknown origin) by Lineweaver-Burk plot analysis
Outline: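 Ellman-based AChE kinetics run at several substrate concentrations and several final inhibitor concentrations. Mode of inhibition assigned from double-reciprocal Lineweaver–Burk plots.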

SH-SY5Y [10] = experiment: Cytotoxicity against human SH-SY5Y cells assessed as cell viability at 1 uM by MTT assay relative to control; assay type: functional; settings: read-out: Activity
Outline: (§3)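 SH-SY5Y cells (DMEM/F-12 with 10% FBS, 1% horse serum, 1% penicillin) preincubated 24 h with compound at 1, 5 or 25 μM; MTT converted to formazan, solubilised in DMSO, absorbance read at 595 nm; viability expressed as percentage of untreated control.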

SH-SY5Y [11] = experiment: Cytotoxicity against human SH-SY5Y cells assessed as reduction in cell viability at 1 to 25 uM by MTT assay; assay type: functional, cell-based; settings: dose 1-25 µM; outline: as §3
SH-SY5Y [12] = experiment: Inhibition of ROS production in human SH-SY5Y cells assessed as intracellular ROS level at 25 uM incubated for 24 hrs by DCF-DA staining based fluorescence analysis relative to control; assay type: functional
Outline: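 Cultured SH-SY5Y cells exposed to compound (1, 5, 25 μM) for 24 h; intracellular ROS detected with DCF-DA, which is converted to fluorescent 2,7-DCF, read at ex 478/em 518 nm. Inhibition is expressed relative to control. Mean ± SD of triplicate or more independent experiments.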

SH-SY5Y [13] = experiment: Neuroprotective activity against 6-OHDA-induced cytotoxicity in human SH-SY5Y cells assessed as cell viability at 1 uM incubated for 24 hrs followed by exposure to 6-OHDA by MTT assay relative to control; assay type: functional; settings: read-out: Activity
Outline: (§4)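 SH-SY5Y cells treated with compound (1, 5, 25 μM) and challenged with 6-OHDA; cultured 24 h at 37 °C under humidified 5% CO2. Viability measured by MTT as formazan absorbance at 594 nm and expressed relative to control.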

SH-SY5Y [14] = experiment: Neuroprotective activity against 6-OHDA-induced cytotoxicity in human SH-SY5Y cells assessed as cell viability at 25 uM incubated for 24 hrs followed by exposure to 6-OHDA by MTT assay relative to control; assay type: functional; settings: read-out: Activity; outline: as §4

T2 sequence (P22303 whole entry): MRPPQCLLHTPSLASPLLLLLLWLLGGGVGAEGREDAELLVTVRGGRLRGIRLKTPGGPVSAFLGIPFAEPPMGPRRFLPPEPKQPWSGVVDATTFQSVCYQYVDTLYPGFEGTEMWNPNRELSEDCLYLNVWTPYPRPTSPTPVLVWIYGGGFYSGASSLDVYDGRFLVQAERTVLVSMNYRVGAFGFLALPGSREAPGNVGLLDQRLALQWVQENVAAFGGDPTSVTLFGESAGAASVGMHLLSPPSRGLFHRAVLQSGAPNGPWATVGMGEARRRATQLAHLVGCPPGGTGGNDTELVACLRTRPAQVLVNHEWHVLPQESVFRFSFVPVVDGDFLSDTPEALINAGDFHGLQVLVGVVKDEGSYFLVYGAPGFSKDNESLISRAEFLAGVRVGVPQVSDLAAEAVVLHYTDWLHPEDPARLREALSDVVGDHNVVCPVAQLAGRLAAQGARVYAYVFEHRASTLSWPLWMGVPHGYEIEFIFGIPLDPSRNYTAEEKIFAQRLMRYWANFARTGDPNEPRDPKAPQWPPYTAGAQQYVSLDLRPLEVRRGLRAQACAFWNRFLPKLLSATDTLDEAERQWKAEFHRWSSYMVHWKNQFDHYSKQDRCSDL
Chain of Amyloid-beta precursor protein (Homo sapiens) (P05067 whole entry, the tested form may be a part): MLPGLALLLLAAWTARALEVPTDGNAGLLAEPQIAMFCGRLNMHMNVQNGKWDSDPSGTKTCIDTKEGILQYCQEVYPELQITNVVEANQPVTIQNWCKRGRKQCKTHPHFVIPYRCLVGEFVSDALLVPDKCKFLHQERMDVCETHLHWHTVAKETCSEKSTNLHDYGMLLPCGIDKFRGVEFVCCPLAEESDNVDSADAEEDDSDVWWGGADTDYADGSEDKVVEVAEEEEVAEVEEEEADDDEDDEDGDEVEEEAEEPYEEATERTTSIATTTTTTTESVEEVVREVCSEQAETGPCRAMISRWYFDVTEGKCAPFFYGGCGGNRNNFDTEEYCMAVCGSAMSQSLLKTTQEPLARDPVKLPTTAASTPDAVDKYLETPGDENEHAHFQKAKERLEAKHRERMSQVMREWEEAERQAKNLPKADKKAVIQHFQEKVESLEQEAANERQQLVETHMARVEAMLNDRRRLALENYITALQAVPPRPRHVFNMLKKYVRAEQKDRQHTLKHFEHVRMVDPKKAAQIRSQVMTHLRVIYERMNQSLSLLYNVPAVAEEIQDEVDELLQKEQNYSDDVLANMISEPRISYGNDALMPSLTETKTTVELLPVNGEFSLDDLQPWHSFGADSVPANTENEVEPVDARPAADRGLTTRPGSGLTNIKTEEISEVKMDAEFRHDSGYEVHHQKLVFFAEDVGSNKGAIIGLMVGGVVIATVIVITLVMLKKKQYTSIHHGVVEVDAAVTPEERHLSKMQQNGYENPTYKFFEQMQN

## C#CCCCOc1ccc(-c2cc(=O)c3ccccc3o2)cc1CN1CCCCC1
[1]
  IC50: 12.3 µM
[2]
  inhibition: Active
[3]
  inhibition: Active
Acetylcholinesterase [4]
  Activity: 28.9%
Acetylcholinesterase [5]
  Activity: 44.9%
Acetylcholinesterase [6]
  Activity: 60.6%
[7]
  Activity: 50.3%
[8]
  Activity: 71.4%
Acetylcholinesterase [9]
  inhibition: Active
SH-SY5Y [10]
  viability at 1 µM: 99.6%
SH-SY5Y [11]
  Activity: Not toxic
SH-SY5Y [12]
  inhibition at 25 µM: 34.8%
SH-SY5Y [13]
  viability at 1 µM: 55.1%
SH-SY5Y [14]
  viability at 25 µM: 44.1%
